Source: publication PMC8646148 (Bioorganic chemistry, 2021)

Experiments:
CYP3A11 mRNA [1] = conditions: PXR target genes CYP3A11 and MDR1a; depending on the dose schedule; ref [21]; cited from earlier work
PXR [2] = target: T1, PXR (Homo sapiens, UniProt O75469); conditions: ref [21]; cited from earlier work
T1 sequence (O75469 1-434): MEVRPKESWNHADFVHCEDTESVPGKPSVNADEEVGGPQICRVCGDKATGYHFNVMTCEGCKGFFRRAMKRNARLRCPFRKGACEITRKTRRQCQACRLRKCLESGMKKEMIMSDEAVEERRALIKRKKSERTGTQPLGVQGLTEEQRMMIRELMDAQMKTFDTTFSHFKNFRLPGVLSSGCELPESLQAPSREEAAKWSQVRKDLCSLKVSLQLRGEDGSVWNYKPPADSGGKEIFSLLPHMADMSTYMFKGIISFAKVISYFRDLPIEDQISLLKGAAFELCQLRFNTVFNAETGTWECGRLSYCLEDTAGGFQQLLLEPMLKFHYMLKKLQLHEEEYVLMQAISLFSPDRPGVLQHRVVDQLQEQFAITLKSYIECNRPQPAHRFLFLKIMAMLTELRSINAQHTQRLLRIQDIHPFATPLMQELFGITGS

PXR [3] = target: T1, PXR; experiment: PXR reporter gene assay in LS180 cells transfected with pSG5-hPXR and p3A4-luc; assay type: cell-based; conditions: for PXR antagonist effect: antagonist mode, in the presence of RIF 10 μM, 24 h
Summary of the method: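 LS180 cells were lipofected transiently with pSG5-hPXR and p3A4-luc, then treated 24 h with test compound at up to 50 μM in DMSO 0.1% v/v. Agonist mode had no rifampicin; antagonist mode had RIF 10 μM. Luciferase was read after lysis. Antagonist data are % of the 10 μM RIF maximum. Four technical replicates, three consecutive passages.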

AhR = target: T2, AhR (Homo sapiens, UniProt P35869); experiment: AhR reporter gene assay in stably transfected AZ-AHR cells; assay type: cell-based; conditions: 24 h; for AhR agonistic activity: agonist mode, AZ-AHR cells; for Inhibition of TCDD-inducible luciferase activity: antagonist mode, TCDD 5 nM, attributed to cytotoxicity
T2 sequence (P35869 11-848): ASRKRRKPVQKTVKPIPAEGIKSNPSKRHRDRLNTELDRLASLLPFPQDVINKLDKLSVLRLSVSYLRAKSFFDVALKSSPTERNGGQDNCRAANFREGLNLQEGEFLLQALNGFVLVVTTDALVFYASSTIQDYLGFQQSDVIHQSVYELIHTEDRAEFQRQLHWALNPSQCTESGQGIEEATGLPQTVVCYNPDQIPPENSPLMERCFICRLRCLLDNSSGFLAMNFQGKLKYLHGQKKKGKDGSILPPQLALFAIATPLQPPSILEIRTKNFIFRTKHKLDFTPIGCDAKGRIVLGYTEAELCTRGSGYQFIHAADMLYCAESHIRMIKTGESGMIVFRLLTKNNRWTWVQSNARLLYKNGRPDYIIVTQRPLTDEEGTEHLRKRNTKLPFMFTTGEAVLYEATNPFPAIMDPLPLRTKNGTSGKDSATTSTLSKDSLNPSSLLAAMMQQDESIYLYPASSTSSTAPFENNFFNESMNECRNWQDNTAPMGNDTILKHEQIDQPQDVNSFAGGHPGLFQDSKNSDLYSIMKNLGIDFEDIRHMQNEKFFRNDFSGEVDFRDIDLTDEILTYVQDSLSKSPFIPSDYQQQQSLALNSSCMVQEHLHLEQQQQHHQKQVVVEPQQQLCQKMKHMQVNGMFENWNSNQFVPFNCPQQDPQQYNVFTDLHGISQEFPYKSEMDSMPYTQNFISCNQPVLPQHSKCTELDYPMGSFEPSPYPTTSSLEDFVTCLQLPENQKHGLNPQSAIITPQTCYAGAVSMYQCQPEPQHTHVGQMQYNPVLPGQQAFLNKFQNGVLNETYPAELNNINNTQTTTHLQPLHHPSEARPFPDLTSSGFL
Summary of the method: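 AZ-AHR human hepatoma cells stably carrying an AhR-responsive luciferase reporter were exposed for 24 h to test compound at up to 50 μM (vehicle DMSO 0.1% v/v). Agonist mode was run without TCDD; antagonist mode with TCDD 5 nM. Lysed cells were read for luciferase. Agonist data are fold over negative control; antagonist data are % of the 5 nM TCDD maximum. Four wells per treatment, three consecutive passages.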

[4] = target: T3, ligand-binding domain of human PXR (Homo sapiens, UniProt O75469); experiment: LanthaScreen TR-FRET PXR
T3 sequence (O75469 146-433 limits assumed): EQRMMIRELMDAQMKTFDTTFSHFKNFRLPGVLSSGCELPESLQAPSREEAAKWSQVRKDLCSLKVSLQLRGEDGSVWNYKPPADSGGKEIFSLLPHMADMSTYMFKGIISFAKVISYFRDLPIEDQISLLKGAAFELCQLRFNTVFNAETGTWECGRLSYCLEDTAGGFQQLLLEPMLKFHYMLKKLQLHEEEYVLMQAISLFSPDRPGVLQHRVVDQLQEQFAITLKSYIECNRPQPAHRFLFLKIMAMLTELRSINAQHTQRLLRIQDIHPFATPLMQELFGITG
Summary of the method: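 LanthaScreen TR-FRET competitive binding used the human PXR ligand-binding domain and measured displacement of a fluorescent ligand. The signal was the emission ratio 520 nm/495 nm, plotted against test compound concentration. IC50 came from interpolated sigmoidal 4PL variable-slope curves. Quadruplicate wells; at least four independent experiments. Positive control: SR12813 at 100 μM.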

AZ-AHR cells = experiment: MTT test in AZ-AHR cells; assay type: cell-based, human; conditions: 24 h, up to 50 μM
Summary of the method: (§1)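 MTT viability was run alongside the reporter assays in AZ-AHR cells and in PXR-transfected LS180 cells. Exposure was 24 h to test compound at up to 50 μM, with vehicle DMSO 0.1% v/v. Results are given as % viability. Four technical replicates per treatment, across three consecutive cell passages.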

MDR1 mRNA [5] = experiment: qRT-PCR of MDR1 in intestinal adenocarcinoma cells; assay type: cell-based, human; conditions: 24 h; for Induction of MDR1 mRNA: LS174T, LS174T+PXR and LS180+PXR cells; for Induction of MDR1 mRNA in PXR-KO cells: PXR-KO LS174T cells
Summary of the method: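 Four intestinal models were used: LS174T wild-type, a CRISPR-Cas9 PXR-knockout LS174T line, and LS174T and LS180 cells transiently transfected with a human PXR expression vector. Cells were treated 24 h with test compound at 10 μM (DMSO 0.1% v/v), alongside TCDD 10 nM or RIF 10 μM. MDR1 mRNA was measured by qRT-PCR normalized to GAPDH. Three consecutive passages, one well per treatment.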

CYP1A2 mRNA = experiment: qRT-PCR of CYP1A2 in primary human hepatocytes; assay type: cell-based; conditions: human hepatocytes from five donors, 10 μM, 24 h
Summary of the method: (§2)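 Long-term monolayer primary human hepatocytes came from five male donors aged 43–89 years. They were treated 24 h with test compound at 10 μM, with vehicle DMSO 0.1% v/v and reference ligands TCDD 10 nM and RIF 10 μM. Total RNA was extracted with TRI Reagent, and mRNA was measured by probe-based qRT-PCR normalized to GAPDH. Statistics: one-way ANOVA, with 2-fold induction as threshold.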

CYP1A1 mRNA = experiment: qRT-PCR of CYP1A1 in primary human hepatocytes; assay type: cell-based; conditions: human hepatocytes from five donors, 10 μM, 24 h
Summary of the method: as §2

LS180 cells = experiment: MTT test in LS180 cells; assay type: cell-based, human; conditions: 50 μM, 24 h
Summary of the method: as §1

MDR1 mRNA [6] = experiment: qRT-PCR of MDR1 in primary human hepatocytes; assay type: cell-based; conditions: five hepatocyte cultures, RIF 10 μM, 24 h
MDR1a mRNA = experiment: MDR1a gene expression in tissues of mice expressing the human PXR transgene; assay type: in vivo, mice expressing the human PXR gene (hPXR)
Summary of the method: (§3)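 Humanized hPXR mice (C57BL/6 background, 6–10 weeks) received 10% DMSO or test compound in 3 or 5 doses of 500 μM each, 12 h apart. Groups had n = 3 (1 male, 2 females). Small intestine, large intestine and liver were assayed by qRT-PCR for CYP3A11 and MDR1a mRNA. Analysis: unpaired multiple t-tests with Holm-Sidak correction, α = 0.05, and a ≥2-fold induction criterion.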

CYP3A11 mRNA [7] = experiment: CYP3A11 gene expression in tissues of mice expressing the human PXR transgene; assay type: in vivo, mice expressing the human PXR gene (hPXR)
Summary of the method: as §3

CYP3A4 mRNA = experiment: qRT-PCR of CYP3A4 in primary human hepatocytes; assay type: cell-based; conditions: five hepatocyte cultures, 10 μM, 24 h
[8] = liver, large and small intestine, 3 or 5 doses (500 μM/dose), 12 h interval

| Structure (SMILES) | EC50 (PXR [3]) [nM] | AhR agonistic activity (AhR) | IC50 [4] [nM] | PXR antagonist effect (PXR [3]) | Induction of MDR1 mRNA in PXR-KO cells (MDR1 mRNA [5]) | Cytotoxicity in AZ-AHR cells (AZ-AHR cells) | Inhibition of TCDD-inducible luciferase activity (AhR) | Induction of MDR1 mRNA (MDR1 mRNA [5]) | Cytotoxicity (MTT) (LS180 cells) | further results |
| --- | --- | --- | --- | --- | --- | --- | --- | --- | --- | --- |
| C#CCC(O)(c1ccncc1)c1cc2ccccc2n1S(=O)(=O)c1ccccc1 (stereo not shown) [FKK6, 1-(1-(phenylsulfonyl)-1H-indol-2-yl)-1-(pyridin-4-yl)but-3-yn-1-ol] |  |  |  |  |  |  |  |  |  | Induction of PXR target genes in mouse intestines or liver (CYP3A11 mRNA [1]): robustly induced; PXR versus AhR agonist selectivity (PXR [2]): selective PXR agonist |
| C#CCC(O)(c1ccncc1)c1cc2ccccc2[nH]1 (stereo not shown) [CVK-003, 1-(1H-indol-2-yl)-1-(pyridin-4-yl)but-3-yn-1-ol] | 7500 | strong | 8590 |  |  |  |  |  |  |  |
| O=C(c1ccn2ccnc2c1)c1cc2ccccc2n1S(=O)(=O)c1ccccc1 [CVK-016, imidazo[1,2-a]pyridin-7-yl(1-(phenylsulfonyl)-1H-indol-2-yl)methanone] | ~800 |  |  | Dose-dependent antagonist effects | no effects | cytotoxic effects | Dose-dependent inhibition | Dose-dependent induction | slightly cytotoxic | Induction of hepatic CYP1A2 mRNA (CYP1A2 mRNA): significantly induced; Induction of hepatic CYP1A1 mRNA (CYP1A1 mRNA): significantly induced |
| CO[C@H]1/C=C/O[C@@]2(C)Oc3c(C)c(O)c4c(O)c(c(/C=N/N5CCN(C)CC5)c(O)c4c3C2=O)NC(=O)/C(C)=C\C=C\[C@H](C)[C@H](O)[C@@H](C)[C@@H](O)[C@@H](C)[C@H](OC(C)=O)[C@@H]1C [rifampicin] |  |  |  |  |  |  |  |  |  | Induction of MDR1 mRNA in human hepatocytes (MDR1 mRNA [6]): induction only by rifampicin and only in three hepatocytes cultures |

Further lines, with some results ahead:

| EC50 (PXR [3]) [nM] | AhR agonistic activity (AhR) | IC50 [4] [nM] | PXR antagonist effect (PXR [3]) | Induction of MDR1 mRNA in PXR-KO cells (MDR1 mRNA [5]) | Structure (SMILES) | Cytotoxicity in AZ-AHR cells (AZ-AHR cells) | Inhibition of TCDD-inducible luciferase activity (AhR) | Induction of MDR1 mRNA (MDR1 mRNA [5]) | Cytotoxicity (MTT) (LS180 cells) | further results |
| --- | --- | --- | --- | --- | --- | --- | --- | --- | --- | --- |
| ~800 | moderate |  | Dose-dependent antagonist effects | no effects | O=S(=O)(c1ccccc1)n1c(C(O)c2ccn3ccnc3c2)cc2ccccc21 (stereo not shown) [CVK-017, imidazo[1,2-a]pyridin-7-yl(1-(phenylsulfonyl)-1H-indol-2-yl)methanol] | cytotoxic effects | Dose-dependent inhibition | Dose-dependent induction | slightly cytotoxic |  |
| ~800 |  | 920 | Dose-dependent antagonist effects | no effects | C#CCC(O)(c1ccn2ccnc2c1)c1cc2ccccc2n1S(=O)(=O)c1ccccc1 (stereo not shown) [CVK-021, 1-(imidazo[1,2-a]pyridin-7-yl)-1-(1-(phenylsulfonyl)-1H-indol-2-yl)but-3-yn-1-ol] | cytotoxic effects | Dose-dependent inhibition | Dose-dependent induction | slightly cytotoxic | MDR1a gene expression, Figure 7A (MDR1a mRNA; large and small intestines): increased gene expression; MDR1a gene expression, Figure 7B (MDR1a mRNA; liver and large intestine): increased gene expression; Induction (≥ 2) of mean MDR1a mRNA expression (MDR1a mRNA; [8]): no significant induction; CYP3A11 gene expression (CYP3A11 mRNA [7]; 3-dose and 5-dose study): not affected; Induction (≥ 2) of mean CYP3A11 mRNA expression (CYP3A11 mRNA [7]; [8]): no significant induction; Induction of CYP3A4 mRNA in human hepatocytes (CYP3A4 mRNA): significantly induced CYP3A4 mRNA in all five human hepatocytes cultures |
